Results of several laboratories.
Protocols differ between the studies behind these lines.
Read-out: cell growth or viability

Compound | cell line | assay | conditions | quantity | value
NS(=O)(=O)OC[C@H]1C[C@@H](Nc2ccnc3cc(-c4cccc(SC(F)(F)F)c4)nn23)[C@H](O)[C@@H]1O | HEK-293T | ATP luminescence | 24 h | EC50 | 0.296 µM
OCc1ccc(-c2nn(Cc3ccccc3)c3ccccc23)o1 | HepG2 | ATP luminescence | – | IC50 | 7.14 µM
c1cnc2c(c1)ccc1cccnc12 | HEK-293T | MTT | 12.5 µg/mL, 24 h | viability | > 80%
NS(=O)(=O)c1ccc(-c2ccc(Nc3ccc(Cl)cc3)cc2)cc1 | HEK-293T | MTT | 100 µM | viability | 76%
Cc1ccc(N(C)c2ccc(NC(=O)CN(C)c3ccccc3N3CCCC3=O)cc2)nc1 | HepG2 | ATP luminescence | 48 h | CC50 | > 40 µM
NS(=O)(=O)c1ccc(-c2ccc(Nc3ccncc3)cc2)cc1 | HEK-293T | MTT | 100 µM | viability | 69%
O=c1c2c([nH]c3cc(Oc4ccc(OC(F)(F)F)cc4)ccc13)CCCC2 | HepG2 | MTT | 48 h | IC50 | > 50 µM
CCN(c1ccc(C)cc1)c1ccc(NC(=O)CN(C)c2ccccc2N2CCCC2=O)cn1 | HepG2 | ATP luminescence | 48 h | CC50 | > 40 µM
